PMC6282584 (Chemmedchem, 2018)

Key:
[1] = Determination of lonaprisan and its metabolites in human serum; type: in vivo; conditions: single oral 200 mg lonaprisan
Procedure, shortened: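 Serum was sampled from volunteers after a single oral dose of the parent steroid. Concentration–time profiles of the parent and three metabolites were measured by LC–MS/MS with external calibration against authentic reference compounds. PK parameters were then calculated. Each metabolite AUC(0–∞) was expressed as % of parent AUC and as a share of the summed AUC of drug-related compounds.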

PR [2] = target: T1, PR (Rattus norvegicus, UniProt Q63449); assay: Termination of early pregnancy in rats; type: in vivo; conditions: p.o., n=6
T1 sequence (Q63449 1-923): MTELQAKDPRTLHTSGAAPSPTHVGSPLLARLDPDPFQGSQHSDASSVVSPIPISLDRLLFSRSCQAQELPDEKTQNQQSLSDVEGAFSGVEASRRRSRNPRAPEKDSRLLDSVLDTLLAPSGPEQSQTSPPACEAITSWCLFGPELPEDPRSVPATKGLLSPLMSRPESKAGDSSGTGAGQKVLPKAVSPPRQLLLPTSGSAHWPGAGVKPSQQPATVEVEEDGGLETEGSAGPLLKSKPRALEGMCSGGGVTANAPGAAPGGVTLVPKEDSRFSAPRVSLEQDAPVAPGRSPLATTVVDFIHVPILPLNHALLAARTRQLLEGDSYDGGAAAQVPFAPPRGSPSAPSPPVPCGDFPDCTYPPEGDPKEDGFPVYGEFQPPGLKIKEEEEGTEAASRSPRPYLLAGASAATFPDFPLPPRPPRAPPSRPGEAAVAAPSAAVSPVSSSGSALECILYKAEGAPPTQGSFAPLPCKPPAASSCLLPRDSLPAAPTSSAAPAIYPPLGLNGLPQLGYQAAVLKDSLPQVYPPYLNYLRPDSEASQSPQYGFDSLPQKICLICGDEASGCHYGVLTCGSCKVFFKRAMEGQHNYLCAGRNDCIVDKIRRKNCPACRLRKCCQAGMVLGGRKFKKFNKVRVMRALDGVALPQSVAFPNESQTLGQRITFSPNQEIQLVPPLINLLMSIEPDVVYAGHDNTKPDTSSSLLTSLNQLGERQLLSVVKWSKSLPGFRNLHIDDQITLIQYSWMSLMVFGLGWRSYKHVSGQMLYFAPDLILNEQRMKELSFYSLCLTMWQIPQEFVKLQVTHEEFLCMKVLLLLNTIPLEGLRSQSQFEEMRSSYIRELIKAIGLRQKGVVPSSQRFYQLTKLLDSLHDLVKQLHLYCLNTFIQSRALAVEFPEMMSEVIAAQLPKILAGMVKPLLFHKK
Procedure, shortened: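 Wistar rats (100–230 g) were randomized on Days 5–7 post-coitum (n=6 per group). They received test compound at several doses s.c. or p.o., or vehicle (benzyl benzoate/castor oil 1+4 v/v, or 85 mg polyoxyethylene-(50)-stearate in 100 mL 0.9 % NaCl). Autopsy was on Day 9. Full efficacy meant all animals lacked implantation sites or had only regressed or hemorrhagic sites.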

PR [3] = target: T2, PR (Oryctolagus cuniculus, UniProt P06186); assay: Endometrial transformation in rabbits; type: in vivo, rabbit; conditions: p.o., with progesterone, McPhail index 1 or 1.5
T2 sequence (P06186 1-930): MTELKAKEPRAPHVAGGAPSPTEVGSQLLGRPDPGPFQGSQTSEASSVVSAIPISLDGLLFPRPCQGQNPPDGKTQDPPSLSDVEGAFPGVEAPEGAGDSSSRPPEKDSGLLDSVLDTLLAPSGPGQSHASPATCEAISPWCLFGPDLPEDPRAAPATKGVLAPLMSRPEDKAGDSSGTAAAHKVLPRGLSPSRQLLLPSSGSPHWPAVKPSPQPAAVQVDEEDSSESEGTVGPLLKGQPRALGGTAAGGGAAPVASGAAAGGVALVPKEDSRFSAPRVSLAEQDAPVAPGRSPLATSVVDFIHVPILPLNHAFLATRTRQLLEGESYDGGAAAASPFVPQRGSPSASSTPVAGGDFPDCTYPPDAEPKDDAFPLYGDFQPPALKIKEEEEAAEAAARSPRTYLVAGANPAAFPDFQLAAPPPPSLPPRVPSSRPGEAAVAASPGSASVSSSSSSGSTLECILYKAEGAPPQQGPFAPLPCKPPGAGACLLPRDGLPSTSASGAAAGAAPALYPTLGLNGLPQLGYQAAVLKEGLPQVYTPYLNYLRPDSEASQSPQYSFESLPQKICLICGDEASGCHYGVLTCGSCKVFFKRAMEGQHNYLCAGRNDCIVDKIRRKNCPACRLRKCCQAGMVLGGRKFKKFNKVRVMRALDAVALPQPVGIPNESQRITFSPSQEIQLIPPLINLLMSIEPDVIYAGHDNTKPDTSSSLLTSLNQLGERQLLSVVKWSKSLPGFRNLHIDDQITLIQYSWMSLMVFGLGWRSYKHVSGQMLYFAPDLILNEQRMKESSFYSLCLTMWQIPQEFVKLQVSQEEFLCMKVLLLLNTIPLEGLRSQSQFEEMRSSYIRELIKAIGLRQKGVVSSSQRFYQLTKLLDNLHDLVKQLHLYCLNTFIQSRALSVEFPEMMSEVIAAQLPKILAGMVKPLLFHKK
Procedure, shortened: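 Juvenile New Zealand white rabbits (35–42 days old, 900–1300 g) were primed with 17β-estradiol, […] s.c., on Days 1–4. For the antagonist test, animals were randomized (n=4) on Days 7–10 to 0.2 mg kg−1 day−1 progesterone s.c. plus test compound p.o. Autopsy was on Day 11. Glandular differentiation was scored by light microscopy as McPhail index 1–4. Full efficacy meant every animal in the group scored 1 or 1.5.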

CC(=O)c1ccc([C@H]2C[C@@]3(C)[C@@H](CC[C@@]3(O)C(F)(F)C(F)(F)F)[C@@H]3CCC4=CC(=O)CCC4=C32)cc1 [lonaprisan]
Relative contribution to sum of AUC of drug-related compounds [1]: 6%
Dose of full efficacy, termination of early pregnancy in rats (PR [2]): 0.5 mg/kg
Dose of full efficacy, endometrial transformation in rabbits (PR [3]): 1.0 mg/kg
